Series [1] has as its system Trypanosoma cruzi. As to the kind of experiment: Antitrypanosomal activity against Trypanosoma cruzi MHOM/Pe/2011/Arequipa DTU 5 trypamastigotes infected in Balb/c mouse assessed as reduction in parasitaemia reactivation in spleen tissue at 100 mg/kg, po pretreated once daily for 5 consecutive days starting from day 75 post infection followed by cyclophosphamide-induced immunosuppression on day 100 post infection every 4 days for a maximum of 3 doses measured on day 127 post infection by PCR method. Also noted: scale not given: the % may be the effect or the level left. It counts as functional.

The test system of series [2] is Mus musculus. The series can be described thus: Hepatotoxicity in Balb/c mouse infected with Trypanosoma cruzi MHOM/Pe/2011/Arequipa DTU 5 trypamastigotes assessed as increase in ratio of serum ALT to GPT level at […], po once daily for 5 consecutive days starting from day 75 post infection measured on day 81 post infection by biochemical analysis relative to control. The conditions noted are these: in vivo. The class given is toxicity, organism-based.

Series [3] has as its system Mus musculus. The series can be described thus: Hepatotoxicity in Balb/c mouse infected with Trypanosoma cruzi MHOM/Pe/2011/Arequipa DTU 5 trypamastigotes assessed as increase in ratio of serum AST to GOT level at […], po once daily for 5 consecutive days starting from day 10 post infection measured on day 16 post infection by biochemical analysis relative to control. It counts as toxicity, organism-based. The conditions noted are these: in vivo.

Series [4] deals with Mus musculus. The series can be described thus: Hepatotoxicity in Balb/c mouse infected with Trypanosoma cruzi MHOM/Pe/2011/Arequipa DTU 5 trypamastigotes assessed as increase in alkaline phosphatase level at 20 mg/kg, po once daily for 5 consecutive days starting from day 75 post infection measured on day 127 post infection by biochemical analysis relative to control. The class given is toxicity, organism-based. The settings on record: in vivo.

In series [5] the test system is Mus musculus. As to the kind of experiment: Cardiotoxicity in Balb/c mouse infected with Trypanosoma cruzi MHOM/Pe/2011/Arequipa DTU 5 trypamastigotes assessed as decrease in serum LDH level at 20 mg/kg, po once daily for 5 consecutive days starting from day 75 post infection measured on day 127 post infection by biochemical analysis relative to control. Details: scale not given: the % may be the effect or the level left. The conditions noted are these: in vivo. The class given is toxicity, organism-based. In a few lines: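 Serum clinical chemistry in Arequipa-infected female BALB/c mice. Oral 20 mg·kg-1 per day for 5 days, started day 10 or day 75 pi. Samples taken at day 16 pi or day 81 pi, and on necropsy day. Markers: CK-MB and LDH (U/L), AST, ALT and alkaline phosphatase (U/L), total bilirubin. Results scored relative to infected untreated controls; uninfected reference n = 15.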

Series [6] concerns Mus musculus. The series can be described thus: Toxicity in Balb/c mouse assessed as death at 20 mg/kg, po once daily for 5 consecutive days starting from day 75 post infection. The class given is organism-based. The conditions noted are these: in vivo. In a few lines: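 Female BALB/c mice (8-10 weeks, 20-25 g), groups of six, infected i.p. with 5 x 10^5 Arequipa bloodstream trypomastigotes. Dosing was oral, 20 mg·kg-1 per day for 5 days, given as a 2 mg·mL-1 suspension in 5% DMSO/0.5% hydroxypropyl methylcellulose. Treatment started day 10 pi (acute phase) or day 75 pi (chronic phase). Deaths and body-mass loss were monitored during and after treatment.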

For series [7], the system named is Mus musculus. As to the kind of experiment: Hepatotoxicity in Balb/c mouse infected with Trypanosoma cruzi MHOM/Pe/2011/Arequipa DTU 5 trypamastigotes assessed as increase in total bilirubin level at 20 mg/kg, po once daily for 5 consecutive days starting from day 75 post infection measured on day 127 post infection by biochemical analysis relative to control. The class given is toxicity, organism-based. The settings on record: in vivo.

For series [8], the system named is Mus musculus. As to the kind of experiment: Nephrotoxicity in Balb/c mouse infected with Trypanosoma cruzi MHOM/Pe/2011/Arequipa DTU 5 trypamastigotes assessed as decrease in uric acid level in serum at 20 mg/kg, po once daily for 5 consecutive days starting from day 75 post infection measured on day 81 post infection by biochemical analysis relative to control. The settings on record: in vivo. Details: scale not given: the % may be the effect or the level left. The class given is toxicity, organism-based.

Series [9] relates to Trypanosoma cruzi. As to the kind of experiment: Antitrypanosomal activity against Trypanosoma cruzi MHOM/Pe/2011/Arequipa DTU 5 trypamastigotes infected in Balb/c mouse assessed as reduction in Ig-G level in serum at 20 mg/kg, po pretreated once daily for 5 consecutive days starting from day 10 post infection followed by cyclophosphamide-induced immunosuppression on day 100 post infection every 4 days for a maximum of 3 doses measured on day 127 post infection by ELISA. It counts as functional, organism-based. The method, boiled down:
(§1)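 Female BALB/c mice (8-10 weeks, 20-25 g), six per group, infected i.p. with 5 x 10^5 Arequipa bloodstream trypomastigotes. Compound was given orally once daily for 5 days from day 10 or day 75 pi, at 20 mg·kg-1 per day in 5 % DMSO/0.5 % HPMC. Anti-T. cruzi IgG in serum was measured by ELISA with Fe-SOD antigen, read as OD 490 nm.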

Series [10] relates to Trypanosoma cruzi. The series can be described thus: Antitrypanosomal activity against Trypanosoma cruzi MHOM/Pe/2011/Arequipa DTU 5 trypamastigotes infected in Balb/c mouse assessed as reduction in Ig-G level in serum at 20 mg/kg, po pretreated once daily for 5 consecutive days starting from day 75 post infection followed by cyclophosphamide-induced immunosuppression on day 100 post infection every 4 days for a maximum of 3 doses measured on day 127 post infection by ELISA. The class given is functional, organism-based. The method, boiled down: as §1

Series [11] relates to Mus musculus. As to the kind of experiment: Nephrotoxicity in Balb/c mouse infected with Trypanosoma cruzi MHOM/Pe/2011/Arequipa DTU 5 trypamastigotes assessed as decrease in urea level in serum at 20 mg/kg, po once daily for 5 consecutive days starting from day 75 post infection measured on day 81 post infection by biochemical analysis relative to control. It counts as toxicity, organism-based. Details: scale not given: the % may be the effect or the level left. The conditions noted are these: in vivo.

Series [12] deals with Trypanosoma cruzi. As to the kind of experiment: Antitrypanosomal activity against Trypanosoma cruzi MHOM/Pe/2011/Arequipa DTU 5 trypamastigotes infected in Balb/c mouse assessed as reduction in parasitaemia reactivation in muscle tissue at 20 mg/kg, po pretreated once daily for 5 consecutive days starting from day 10 post infection followed by cyclophosphamide-induced immunosuppression on day 100 post infection every 4 days for a maximum of 3 doses measured on day 127 post infection by PCR method. The class given is functional. Also noted: scale not given: the % may be the effect or the level left.

Series [13] has as its system Trypanosoma cruzi. As to the kind of experiment: Antitrypanosomal activity against Trypanosoma cruzi MHOM/Pe/2011/Arequipa DTU 5 trypamastigotes infected in Balb/c mouse assessed as reduction in splenomegaly at 20 mg/kg, po once daily for 5 consecutive days starting from day 10 post infection measured on day 127 post infection relative to control. The class given is functional, organism-based.

The test system of series [14] is Trypanosoma cruzi. The series can be described thus: Antitrypanosomal activity against Trypanosoma cruzi MHOM/Pe/2011/Arequipa DTU 5 trypamastigotes infected in Balb/c mouse assessed as reduction in parasitaemia reactivation in stomach tissue at 20 mg/kg, po pretreated once daily for 5 consecutive days starting from day 10 post infection followed by cyclophosphamide-induced immunosuppression on day 100 post infection every 4 days for a maximum of 3 doses measured on day 127 post infection by PCR method. The class given is functional. Details: scale not given: the % may be the effect or the level left.

Series [15] has as its system Mus musculus. The series can be described thus: Nephrotoxicity in Balb/c mouse infected with Trypanosoma cruzi MHOM/Pe/2011/Arequipa DTU 5 trypamastigotes assessed as increase in uric acid level in serum at […], po once daily for 5 consecutive days starting from day 75 post infection measured on day 81 post infection by biochemical analysis relative to control. The class given is toxicity, organism-based. The settings on record: in vivo.

The subject of series [16] is Mus musculus. The series can be described thus: Nephrotoxicity in Balb/c mouse infected with Trypanosoma cruzi MHOM/Pe/2011/Arequipa DTU 5 trypamastigotes assessed as increase in urea level in serum at […], po once daily for 5 consecutive days starting from day 75 post infection measured on day 81 post infection by biochemical analysis relative to control. The class given is toxicity, organism-based. The conditions noted are these: in vivo.

The test system of series [17] is Trypanosoma cruzi. The series can be described thus: Antitrypanosomal activity against Trypanosoma cruzi MHOM/Pe/2011/Arequipa DTU 5 epimastigotes assessed as effect on parasite glycerol pathway by measuring increase in glycerol excretion at IC25 after 72 hrs by 1H NMR method. The class given is functional, organism-based. The method, boiled down: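 Arequipa epimastigotes exposed at IC25 for 72 h alongside an untreated control. Excreted catabolites were analysed by 1H NMR, and each peak is reported as % variation versus the control. Three separate determinations.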

Each structure is given as a SMILES string. The source made the active and inactive calls. The rule behind the calls is not given here.

Consider `COc1ccc(C(=O)CCN2CCN(c3ccc(Cl)cc3)CC2)cc1`, for which the Activity in the series on Trypanosoma cruzi [1] amounted to 78%.

Consider `COc1ccc(C(=O)CCN2CCN(c3ccc([N+](=O)[O-])cc3)CC2)cc1`, for which the Activity result with Mus musculus [2] was “<= 30%”; in the series on Mus musculus [3] it was more than 40%.

Regarding `O=C(Cn1ccnc1[N+](=O)[O-])NCc1ccccc1` [BENZNIDAZOLE], the Activity entry in the series with Mus musculus [4] is on record as “<= 20%”; in the series on Mus musculus [5], “<= 20%”; with Mus musculus [6], “Non-Toxic”; with Mus musculus [7] it was “<= 20%”; in the series on Mus musculus [8] it was more than 40%; with Mus musculus [11], “<= 30%”. For the same compound, the Activity in the series on Trypanosoma cruzi [12] and in the series on Trypanosoma cruzi [14] was 33% each time. Moreover, the result in the series with Trypanosoma cruzi [9], in the series with Trypanosoma cruzi [10] and in the series on Trypanosoma cruzi [13] was Active.

Take `COc1ccc(C(=O)CCN2CCN(c3ccc(F)cc3)CC2)cc1`: the Activity entry is reported as “<= 10%” in the series on Mus musculus [15] and “<= 30%” in the series on Mus musculus [16]. In addition, the result in the series on Trypanosoma cruzi [17] was Active.

The values are drawn from ChEMBL document CHEMBL4118256, “Second Generation of Mannich Base-Type Derivatives with in Vivo Activity against Trypanosoma cruzi” (J Med Chem, 2018).
